One assay is filed under the species Homo sapiens. The assay can be described thus: Induction of cytoplasmic microtubule network disassembly in human SGC7901 cells at 2 times antiproliferative IC50 after 48 hrs by DAPI staining-based immunofluorescence microscopic method. Format: cell-based.
The test system of another assay is A549. The assay can be described thus: Antiproliferative activity against human A549 cells after 72 hrs by MTT assay. The format is functional, cell-based. The note with it: A549, 72 h. Put shortly:
(§1)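 MTT assay on human SGC-7901 gastric adenocarcinoma, A549 lung adenocarcinoma and HT-1080 fibrosarcoma cells. The read-out was the half maximal inhibitory concentration (IC50). SMART and ABI were run in parallel as positive controls.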

The subject of assay [1] is SGC-7901. Kind of assay: Antiproliferative activity against human SGC7901 cells after 72 hrs by MTT assay. The format is functional, cell-based. As to conditions: SGC-7901, 72 h. The gist of the method:
as §1
In general terms: Tetrazolium assays rely on reduction of a dye to a coloured formazan, in cell work by metabolically active cells.

The test system of a further assay is HT-1080. The assay can be described thus: Antiproliferative activity against human HT1080 cells after 72 hrs by MTT assay. As to conditions: HT-1080, 72 h. Format: functional, cell-based. The gist of the method: as §1
For assay [2], the system named is SGC-7901. The assay can be described thus: Cell cycle arrest in human SGC7901 cells assessed as accumulation at sub-G1 phase at 0.044 uM after 6 to 72 hrs by propidium iodide staining-based flow cytometry. The format is functional. The gist of the method:
(§2)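 Time-course study in SGC-7901 cells treated with test agent. Cell cycle distribution (sub-G1, G0/G1, S, G2/M) and polyploidy were analysed by flow cytometry at successive time points.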
For orientation: A flow cytometer gives signals particle by particle.

In assay [3] the test system is SGC-7901. The assay can be described thus: Cell cycle arrest in human SGC7901 cells assessed as decrease in cell levels at S phase at 0.044 uM after 6 to 72 hrs by propidium iodide staining-based flow cytometry. The format is functional. The gist of the method:
as §2

The test system of assay [4] is SGC-7901. Kind of assay: Cell cycle arrest in human SGC7901 cells assessed as decrease in cell levels at G0/G1 phase at 0.044 uM after 6 to 72 hrs by propidium iodide staining-based flow cytometry. Format: functional. The gist of the method: as §2
The species named for the next assay is Sus scrofa. Kind of assay: Inhibition of porcine brain tubulin polymerization preincubated for 1 min followed by GTP addition measured at 1 min intervals for 90 mins by spectrophotometric method.
Test in assay [5]: as above
For assay [6], the system named is SGC-7901. The assay can be described thus: Cell cycle arrest in human SGC7901 cells assessed as induction of polyploidy at S phase at 0.044 uM after 24 hrs by propidium iodide staining-based flow cytometry. Format: functional. Put shortly: as §2
The subject of assay [7] is SGC-7901. The assay can be described thus: Cell cycle arrest in human SGC7901 cells assessed as accumulation at G2/M phase at 0.044 uM by propidium iodide staining-based flow cytometry. The format is functional. As to conditions: TDE = time-dependent effect. Put shortly:
as §2

Activity calls are given as the source filed them. The calls are words filed in the database; no cut-off is given here.

Regarding `COc1cc(C(=O)c2csc(-c3ccccc3)n2)cc(OC)c1OC`, in the assay listed under Homo sapiens, the result was Active. The figures for the IC50 in the assay with A549, in the assay on SGC-7901 [1] and in the assay with HT-1080 were 0.029 µM, 0.019 µM and 0.028 µM, respectively.
Regarding `COc1ccc(-c2nn3c(-c4cc(OC)c(OC)c(OC)c4)nnc3s2)cc1N`, the result with SGC-7901 [2], in the assay listed under Homo sapiens, with SGC-7901 [3], with SGC-7901 [4] and in the assay with SGC-7901 [6] was Active. In addition, the IC50 in the assay on A549 was determined as 0.029 µM; with SGC-7901 [1], 0.022 µM; in [5] it was 0.77 µM; with HT-1080 it was 0.027 µM. The inhibition result in the assay listed under Sus scrofa is “Dose-dependent effect”. For the same compound, the Activity entry with SGC-7901 [7] was “Tde”.
On to `COc1ccc(-c2cc3[nH]nc(-c4cc(OC)c(OC)c(OC)c4)n3n2)cc1[N+](=O)[O-]`, for which the values for the IC50 in the assay with A549, in the assay with SGC-7901 [1] and in the assay on HT-1080 were 58.2 µM, 48.3 µM and 35.6 µM, respectively.
Take `COc1ccc(-c2nn3c(-c4ccc(OC)c(OC)c4OC)nnc3s2)cc1N`: the IC50 came out at 0.082 µM in the assay on A549, 0.062 µM with SGC-7901 [1] and 0.073 µM with HT-1080.
With `COc1ccc(-c2cc3[nH]nc(-c4cc(OC)c(OC)c(OC)c4)n3n2)cc1`, the IC50 in the assay with A549 was determined as 26.4 µM; in the assay with SGC-7901 [1], 26.8 µM; in the assay with HT-1080, 26.5 µM.
Taken in the same sequence, the figures for `COc1ccc(-c2nnc3sc(-c4ccc(C)cc4)nn23)c(OC)c1OC` were 0.803 µM, 0.186 µM and 0.089 µM.
With `COc1cccc(-c2nnc3sc(-c4ccc(OC)c(N)c4)nn23)c1`, the IC50 worked out at 0.12 µM in the assay on A549, 0.059 µM with SGC-7901 [1] and 0.088 µM with HT-1080.
As for `COc1ccc(-c2nn3c(-c4ccc5c(c4)OCO5)nnc3s2)cc1[N+](=O)[O-]`, the values for the IC50 with A549, in the assay with SGC-7901 [1] and in the assay on HT-1080 were 32.8 µM, 37.8 µM and 30.3 µM, respectively.
The corresponding values for `COc1ccc(-c2nn3c(-c4ccc(OC)c(OC)c4)nnc3s2)cc1N` are 0.522 µM, 0.083 µM and 0.339 µM.
The corresponding values for `COc1ccc(-c2nnc3sc(-c4ccc(OC)c([N+](=O)[O-])c4)nn23)cc1OC` are 30.4 µM, 37.7 µM and 32.8 µM.
Turning to `COc1ccc(-c2nn3c(-c4ccc(OC)c(OC)c4OC)nnc3s2)cc1[N+](=O)[O-]`, the IC50 came to 33.8 µM in the assay on A549, 32.5 µM in the assay on SGC-7901 [1] and 35.1 µM in the assay on HT-1080.
Taken in the same sequence, the figures for `COc1cc(-c2n[nH]c3cc(-c4ccc(Cl)cc4)nn23)cc(OC)c1OC` were 1.21 µM, 6.12 µM and 6.81 µM.
On to `COc1cc(-c2n[nH]c3cc(-c4ccc(C)cc4)nn23)cc(OC)c1OC`, for which the figures for the IC50 with A549, in the assay on SGC-7901 [1] and in the assay on HT-1080 were 29.3 µM, 33.5 µM and 51.3 µM, respectively.
Regarding `COc1ccc(-c2nnc3sc(-c4ccc(OC)c([N+](=O)[O-])c4)nn23)cc1`, the IC50 with A549 is 26.9 µM; in the assay with SGC-7901 [1] it was 22.1 µM; in the assay with HT-1080 it was 27.3 µM.
The corresponding values for `COc1ccc(-c2nn3c(-c4ccc(OC)c(OC)c4OC)nnc3s2)cc1` are 2.29 µM, 3.75 µM and 1.88 µM.
In the case of `COc1ccc(-c2cc3[nH]nc(-c4cc(OC)c(OC)c(OC)c4)n3n2)cc1N`, the IC50 in the assay on A549 stood at 17.4 µM; with SGC-7901 [1], 13.8 µM; with HT-1080, 17.8 µM.
Take `COc1ccc(-c2nn3c(-c4ccc5c(c4)OCO5)nnc3s2)cc1N`: the figures for the IC50 in the assay with A549, in the assay with SGC-7901 [1] and in the assay with HT-1080 were 0.272 µM, 0.057 µM and 0.327 µM, respectively.
With `COc1cccc(-c2nnc3sc(-c4ccc(OC)c([N+](=O)[O-])c4)nn23)c1`, the IC50 with A549 is 29.5 µM; with SGC-7901 [1], 34.7 µM; in the assay on HT-1080, 33 µM.
As for `COc1ccc(-c2nn3c(-c4cc(OC)c(OC)c(OC)c4)nnc3s2)cc1[N+](=O)[O-]`, the values for the IC50 in the assay with A549, in the assay with SGC-7901 [1] and in the assay on HT-1080 were 26.5 µM, 23.2 µM and 30.2 µM, respectively.
The corresponding values for `COc1cc(C(=O)c2c[nH]c(-c3ccccc3)n2)cc(OC)c1OC` are 0.98 µM, 0.81 µM and 0.15 µM.
Regarding `COc1ccc(-c2nnc3sc(-c4ccc(OC)c(N)c4)nn23)cc1`, the IC50 with A549 was 14.9 µM; in the assay on SGC-7901 [1] it was 14.2 µM; with HT-1080, 16.4 µM.
The corresponding values for `COc1ccc(-c2nn3c(-c4ccc5c(c4)OCO5)nnc3s2)cc1` are 29.7 µM, 25.6 µM and 24.5 µM.
For the compound `Cc1ccc(-c2nn3c(-c4ccc5c(c4)OCO5)nnc3s2)cc1`, the IC50 in the assay on A549 worked out at 27.7 µM; in the assay on SGC-7901 [1], 24 µM; with HT-1080, 26.8 µM.

Broadly, the IC50 is the point on the concentration scale where inhibition reaches its midpoint.

(Values after ChEMBL document CHEMBL4130379, “Design, synthesis and bioevaluation of antitubulin agents carrying diaryl-5,5-fused-heterocycle scaffold” (Eur J Med Chem, 2017).)
